High-throughput results deposited in PubChem BioAssay by several laboratories.
PfM18AAP inh-1: PfM18AAP enzyme inhibition. recombinant PfM18AAP, H-Glu-NHMec fluorogenic cleavage. inhibition, % at 7.35 µM. 1.2% of 290,000 active. AID 1822;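 active = inhibition above the campaign mean inhibition over all tested compounds plus 3 SD, cut at about 28% in these data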
EBNA-1 inh: blocks EBNA-1 binding to DNA. EBNA-1 DNA binding, fluorescence polarization. AID 1950. 0.34% of 300,000 active. inhibition, % at 14.8 µM; in the data active = inhibition above about 28%
NS3 helicase inh: blocks Hepatitis C virus NS3 helicase unwinding | NS3 helicase DNA unwinding, Cy5 molecular beacon fluorescence | inhibition, % at 10.9 µM | 0.56% of 290,000 active | AID 1800;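 active = inhibition above the mean of all tested compounds plus 3 SD, set per campaign, cut at about 35% in these data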
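Measured by: Cy5 fluorescence, 0 and 60 min reads / Assay system: NS3 helicase fragment of HCV / Control set: low DMSO, high thioflavine S at 110 µM / Times: 1 h reaction at 25 °C, ATP-initiated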
ZTA DNA inh: counter-screen for EBNA-1 inhibitors: inhibitors of Epstein-Barr virus ZTA. ZTA-DNA binding, fluorescence polarization. inhibition, % at 11 µM. 0.15% of 320,000 active; in the data active = inhibition above about 33%
ALR inh: inhibitors of human sulfhydryl oxidase ALR; purified ALR, DTT oxidation, H2O2 HRP-luminol luminescence; inhibition, % (concentration not given with the values); 3.8% of 290,000 active;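 active = mean replicate inhibition above about 79%, with every replicate also reaching it, limit read from the data; inconclusive = only one of the two criteria met; inactive = mean below limit and not every replicate reaching it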
Target sequence (P55789 whole entry, looked up): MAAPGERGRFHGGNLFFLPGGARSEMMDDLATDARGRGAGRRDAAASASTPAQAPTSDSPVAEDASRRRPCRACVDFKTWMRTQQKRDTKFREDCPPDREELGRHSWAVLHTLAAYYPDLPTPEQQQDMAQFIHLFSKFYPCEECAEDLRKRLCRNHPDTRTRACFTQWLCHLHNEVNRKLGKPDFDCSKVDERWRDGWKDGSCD
core dimer inh: blocks dimerization of HCV core protein; inhibition, % at 5 µM; 0.33% of 300,000 active; TR-FRET GST/Flag-core106 dimerization, 1536-well;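 active = inhibition above the mean of all tested compounds plus 3 SD, set per screening campaign, cut at about 45% in these data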
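Material: Tagged HCV core106 pair (GST and Flag) | Amount: GST-core106 13.5 nM, Flag-core106 17 nM | Medium: KF-containing HEPES buffer, pH 7.45, DTT, CHAPS, BSA | Reagent: Eu donor and XL665 acceptor anti-tag antibodies | Schedule: 4 h at 22.5 °C | Technique: Time-resolved FRET, ex 340 nm, em 617 and 671 nm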
PfM18AAP inh-2: confirmation of Plasmodium falciparum M18 aspartyl aminopeptidase inhibitors. shares compounds with PfM18AAP inh-1. recombinant PfM18AAP, H-Glu-NHMec fluorogenic cleavage. inhibition, % at 7.35 µM. 28% of 2,400 active;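 active = mean inhibition over replicate wells above the hit cutoff set for the earlier primary screen, cut at about 29% in these data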
CTSL1 counter: counter-screen for PFM18AAP inhibitors: confirmation of human cathepsin L inhibitors. shares compounds with PfM18AAP inh-1. purified cathepsin L1, Z-Leu-Arg-MCA fluorescence. inhibition, % at 5.96 µM. 2,400 tested, under 10 active;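 active = average inhibition across replicates above the hit cutoff set in the earlier primary screen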
Target sequence (P07711 whole entry, looked up): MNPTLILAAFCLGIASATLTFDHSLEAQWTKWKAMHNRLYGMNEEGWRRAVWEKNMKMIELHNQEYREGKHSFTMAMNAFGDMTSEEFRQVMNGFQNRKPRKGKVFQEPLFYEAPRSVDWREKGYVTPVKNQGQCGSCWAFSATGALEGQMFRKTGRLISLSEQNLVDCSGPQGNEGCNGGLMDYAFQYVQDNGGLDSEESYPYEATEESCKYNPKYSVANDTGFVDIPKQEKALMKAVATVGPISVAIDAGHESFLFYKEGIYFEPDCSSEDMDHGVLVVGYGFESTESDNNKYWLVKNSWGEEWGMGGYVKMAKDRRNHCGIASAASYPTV
Each line names hits and unclear results; the compound was inactive in the other large screens (follow-up assays come after a bar, where shown). An excerpt weighted towards active compounds, which were near 5.2% of everything screened.

CCN(CC)S(=O)(=O)c1cccc(NC(=O)c2ccc(-n3nc(C)cc3C)cc2)c1	none
CCOC(=O)CSc1nnc2c3ccccc3n(CC)c2n1	none (no result: ALR inh)
COC(=O)Cc1sc(-c2ccccn2)nc1-c1ccccc1	PfM18AAP inh-1 33 | PfM18AAP inh-2 inactive | CTSL1 counter inactive
CC(CCCCCCCCC(=O)O)N(CCO)C(=O)OC(C)(C)C (centres undefined)	none (no result: PfM18AAP inh-1, EBNA-1 inh, NS3 helicase inh, core dimer inh)
CC(C)(C)C(=O)C(Oc1cccc2nonc12)n1cncn1 (centres undefined)	PfM18AAP inh-1 49.6 | PfM18AAP inh-2 inactive | CTSL1 counter inactive
O=C(NNc1ccc(-c2csnn2)cc1)c1ccccc1C(F)(F)F	PfM18AAP inh-1 40, ALR inh 98 | PfM18AAP inh-2 inactive | CTSL1 counter inactive
O=C(NCC(c1cccnc1)N1CCOCC1)c1ccco1 (centres undefined)	none
Cc1ccc(S(=O)(=O)N2CCN(Cc3ccco3)CC2)c(C)c1	none
Cc1cccc(-n2c(=O)c3ccccc3n3c(=S)[nH]nc23)c1C	PfM18AAP inh-1 40 | PfM18AAP inh-2 inactive | CTSL1 counter inactive
O=C(O)c1ccc(O)c(N2C(=O)Nc3ccccc3N2O)c1	PfM18AAP inh-1 49.5 | PfM18AAP inh-2 inactive | CTSL1 counter inactive
O=C1OCC=C1NNC(=O)c1cccnc1	PfM18AAP inh-1 55.1 | PfM18AAP inh-2 69.3 | CTSL1 counter inactive
CC(Cl)C(=O)NNC(=O)CNS(=O)(=O)c1ccccc1 (centres undefined)	PfM18AAP inh-1 44.7 | PfM18AAP inh-2 inactive | CTSL1 counter inactive
Fc1ccc(/C=N/n2cnn(Cc3ccccc3Cl)c2=S)cc1	PfM18AAP inh-1 41 | PfM18AAP inh-2 inactive | CTSL1 counter inactive
Cc1cc(C)n2nc(SCN3C(=O)c4ccccc4C3=O)nc2n1	PfM18AAP inh-1 77 | PfM18AAP inh-2 inactive | CTSL1 counter inactive
O=C1c2ccccc2C(=O)N1CSc1ncccn1	PfM18AAP inh-1 46 | PfM18AAP inh-2 inactive | CTSL1 counter inactive
O=C(OCn1cncn1)c1ccc(Cl)cc1Cl	PfM18AAP inh-1 53 | PfM18AAP inh-2 29 | CTSL1 counter inactive
O=S(=O)(Nc1cc(Sc2ncn[nH]2)c(O)c2ccccc12)c1ccccc1	PfM18AAP inh-1 38 (no result: EBNA-1 inh, ZTA DNA inh, ALR inh, core dimer inh) | PfM18AAP inh-2 inactive | CTSL1 counter inactive
CN(C)c1ccc(NC(=S)c2ccc3ccccc3n2)cc1	PfM18AAP inh-1 34.6 | PfM18AAP inh-2 inactive | CTSL1 counter inactive
O=C(NNC(=O)c1ccc[nH]1)Nc1cccc(C(F)(F)F)c1	PfM18AAP inh-1 52.6 | PfM18AAP inh-2 inactive | CTSL1 counter inactive
Cc1ccc(N=Cc2cccc(O)c2O)c(C)c1	PfM18AAP inh-1 34.4 | PfM18AAP inh-2 36.9 | CTSL1 counter inactive
Oc1cccc(/C=N/N=C/c2cccc(O)c2O)c1O	PfM18AAP inh-1 41.8 | PfM18AAP inh-2 inactive | CTSL1 counter inactive
O=C(Nc1ccc(Oc2ccccc2)cc1)C1CC1	none
Cc1onc(-c2c(Cl)cccc2Cl)c1NC(=O)NNc1ccccn1	PfM18AAP inh-1 40.4 | PfM18AAP inh-2 inactive | CTSL1 counter inactive
Cc1cc(C)n2nc(SCC(=O)Nc3ccccc3)nc2n1	none
O=C(O)Cn1c2ccccc2c2n[nH]c(=S)nc21	PfM18AAP inh-1 47.1 | PfM18AAP inh-2 31.2 | CTSL1 counter inactive
Cc1nn(C)cc1-c1n[nH]c(=S)n1-c1ccc(F)cc1	PfM18AAP inh-1 35.3 | PfM18AAP inh-2 inactive | CTSL1 counter inactive
COc1cc(C)c(CNc2cccc(C)c2)cc1C	none
COc1ccc(C2Nc3ccccc3NC3=C2C(=O)CC(C)(C)C3)cc1O (centres undefined)	none (no result: ALR inh)
Oc1ccc(/C=N/Nc2nccnc2Cl)c(O)c1	PfM18AAP inh-1 35.3 | PfM18AAP inh-2 inactive | CTSL1 counter inactive
COc1ccc(/C=N/Nc2nccnc2Cl)cc1	PfM18AAP inh-1 35.6 | PfM18AAP inh-2 inactive | CTSL1 counter inactive
CC(=O)N1CCN(C(=S)Nc2cc(S(=O)(=O)N3CCOCC3)ccc2Cl)CC1	none
CN(c1ccccc1)S(=O)(=O)c1ccc(C(=O)Nc2ncccc2O)cc1	none (no result: PfM18AAP inh-1, NS3 helicase inh)
CC(=O)/C=N/Nc1ccccc1	none
COCCC(=O)NC1CCCc2c1cnn2-c1cccc(C)c1C (centres undefined)	none (no result: ALR inh)
COc1ccc([N+](=O)[O-])cc1NC1C2CC3CC(C2)CC1C3 (centres undefined)	none
O=[N+]([O-])c1cc([N+](=O)[O-])c2nonc2c1Nc1ccccc1O	PfM18AAP inh-1 38.1, ALR inh 99.0 (no result: EBNA-1 inh, ZTA DNA inh, core dimer inh) | PfM18AAP inh-2 inactive | CTSL1 counter inactive
CC(=O)Nc1ccc(-n2cc(-c3ccccc3)[nH]c2=S)cc1	PfM18AAP inh-1 64, ALR inh 99 | PfM18AAP inh-2 58 | CTSL1 counter inactive
CC(OC(=O)/C(C#N)=C/c1ccco1)C(=O)N(C)c1ccccc1 (centres undefined)	none (no result: PfM18AAP inh-1, EBNA-1 inh, NS3 helicase inh, ZTA DNA inh, core dimer inh)
COc1ccc(C2Nc3ccccc3NC3=C2C(=O)CC(C)(C)C3)cc1OC (centres undefined)	none
O=C(O)/C=C\C(=O)Nc1ccc(N2CCN(c3ccc(Cl)c(Cl)c3)CC2)cc1	none
CC(C)NC(=S)n1cc(C(=O)c2cc(Cl)cc(Cl)c2O)cn1	none
CCOC(=O)C1=C(O)C(=O)N(Cc2ccccc2)CC1	none
Cc1ccc(CN2CCN(/N=C/c3ccc(O)c(O)c3)CC2)cc1	PfM18AAP inh-1 63.7, ALR inh 78.6 | PfM18AAP inh-2 37.8 | CTSL1 counter inactive
CCC(C)NC(=O)c1ccc(NC(=O)C2=C(C)OCCS2)cc1 (centres undefined)	none
CN(C)c1ccc(N2C(=O)CC(Nc3ccc(N4CCOCC4)cc3)C2=O)cc1 (centres undefined)	none
CN(CCCNC(=O)CCc1cn(C)c2ccccc12)C1CCCCC1	none
O=C(NCc1ccco1)c1cc2cc(Br)ccc2o1	PfM18AAP inh-1 33, ALR inh 98 | PfM18AAP inh-2 inactive | CTSL1 counter inactive
COc1ccc(S(=O)(=O)NCc2ccc(C(=O)NCCCN3CC(C)CC(C)C3)cc2)cc1 (centres undefined)	none
CCCN1C(=O)c2ccc(C(=O)Nc3cc(C)ccc3O)cc2C1=O	none
Cc1noc(NS(=O)(=O)c2ccc(N/C=C/C(=O)c3ccc(F)cc3)cc2)c1C	none
Cc1ccc(C(=O)N/N=C\c2ccc([N+](=O)[O-])o2)cn1	PfM18AAP inh-1 34.2 | PfM18AAP inh-2 inactive | CTSL1 counter inactive
Cc1ccc(C(Sc2ccccc2)C(Cn2cncn2)C(=O)c2ccccc2)cc1 (centres undefined)	none
C/C(=C/c1oc2ccc(O)cc2c1[N+](=O)[O-])N(C)C	PfM18AAP inh-1 37 (no result: ALR inh) | PfM18AAP inh-2 inactive | CTSL1 counter inactive
